The list is not random: actives were taken first. Their share in the collection is about 0.84%.
Tn6 DDE FP – disrupts Tn6 cyclic peptide binding to fibrin D-Dimer-E complex; 0.21% of 370,000 active; P02675; Fibrin DD(E) TRITC-Tn6 fluorescence polarization displacement; inhibition, % at 8.3 µM;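 active means inhibition above a per-campaign cutoff: mean of compounds within control limits plus 3 SD, cut at about 15% in these data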;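 further: 0% = median of all compound wells on the plate and 100% = blocking peptide control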
Target sequence (P02675 whole entry, looked up): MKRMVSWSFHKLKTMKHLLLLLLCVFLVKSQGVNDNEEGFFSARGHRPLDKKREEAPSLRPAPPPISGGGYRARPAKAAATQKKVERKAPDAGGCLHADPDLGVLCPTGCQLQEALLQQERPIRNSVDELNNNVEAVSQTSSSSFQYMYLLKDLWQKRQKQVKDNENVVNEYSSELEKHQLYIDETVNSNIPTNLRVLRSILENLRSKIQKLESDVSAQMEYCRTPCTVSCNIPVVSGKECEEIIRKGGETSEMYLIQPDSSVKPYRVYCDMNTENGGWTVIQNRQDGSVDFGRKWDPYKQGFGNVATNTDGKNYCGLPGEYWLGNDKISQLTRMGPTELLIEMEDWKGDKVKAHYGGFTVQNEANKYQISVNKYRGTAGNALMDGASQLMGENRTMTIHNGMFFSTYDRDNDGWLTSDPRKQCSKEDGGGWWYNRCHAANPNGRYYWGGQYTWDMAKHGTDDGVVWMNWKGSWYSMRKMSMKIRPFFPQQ
SKN-1 block – C. elegans SKN-1 inhibition | C. elegans VP596 Pgst-4::GFP/RFP ratio, acrylamide-induced, 24 h | inhibition, % at 21.8 µM | 0.49% of 360,000 active | AID 624304;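 active means interference check ratio from 0.5 to 1.5 plus GFP to RFP signal ratio inhibition reaching or exceeding a fixed threshold, cut at about 30% in these data, passing the limit was not always enough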
MT1-MMP act inh – inhibitors of human MT1-MMP activation; HT1080 RFP-PRO-GFP cells, GFP/RFP ratio fluorescence, overnight; percent of plate control window, DMSO zero; GFP/RFP ratio change, % at 20 µM; 0.061% of 360,000 active; P50281;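 active means GFP/RFP ratio change of at least 30% with cell ATP level not reduced by more than half and red fluorescence within 50% of control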
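Assay system: RFP-PRO-GFP reporter HT1080 cells; read-out basis: GFP/RFP fluorescence ratio; benchmarks: DMSO wells and RFP-L50D-GFP cells; doses: 20 µM single dose, 1% DMSO; schedule: overnight cell settling, then overnight compound exposure, 37 °C, 5% CO2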
Tn7 DDE FP – DD(E)-Tn7 binding inhibition, primary FP screen; FP displacement of FITC-Tn7 peptide from fibrin DD(E); 0% = median of compound wells per plate; AID 720508; P02675; inhibition, % at 8.3 µM; 0.13% of 370,000 active;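 active means inhibition above the mean of compounds falling within the control limits plus 3 SD of them, cut at about 14% in these data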;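 further: 0% = plate median of compound wells and 100% = 10 µM Aha-Tn7 peptide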
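System: human fibrin DD(E); quantity: Fibrin-DD(E) at 2 µM final; also added: fluorescent Tn7 probe at 0.1 µM; compound dosing: single nominal test concentration of 8.3 µM per compound; schedule: 10 min preincubation, 3 h with tracer, room temperature; detection: fluorescence polarization of the labelled Tn7 tracer; repeats: one replicate per compound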
DDE Tn7 confirm – confirmation of inhibitors of Tn7 binding to human fibrin DD(E); shares compounds with Tn7 DDE FP; FP displacement of TRITC-Tn7 peptide from DD(E); 0% set at plate's compound-well median; inhibition, % at 8.3 µM; 5% of 460 active;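 active means inhibition above the campaign cutoff, the mean of compounds within control limits plus 3 SD, cut at about 14% in these data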;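 further: 100% = median FP of high control wells holding Aha-Tn7 inhibitor peptide; displacers lower polarization since freed probe rises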
Tn7 DDE ctr – counter-screen hit for Tn7 peptide-fibrin DD(E) binding disruption. shares compounds with Tn7 DDE FP. TRITC-Tn7 probe displacement, fluorescence polarization. inhibition, % at 8.3 µM. 3% of 460 active;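 active means inhibition above the cutoff, the mean of compounds lying between the control bounds plus 3 SD of those compounds, cut at about 17% in these data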;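 further: 0% = median of compound sample wells and 100% = excess unlabeled Aha-Tn7 peptide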
Active calls of the source: *; . = not tested or not shown.

SMILES	Tn6 DDE FP	SKN-1 block	MT1-MMP act inh	Tn7 DDE FP	DDE Tn7 confirm	Tn7 DDE ctr
O=C(CSc1nnc(NC(=O)C2CC(=O)N(c3ccc(F)cc3)C2)s1)NC1CCCC1 (stereo not given)	10	-5	0	14*	9	4
CC(C)C[C@H]1CN=C(N(C)C)N1CCCCc1ccccc1	10	-8	0	-1	.	.
COc1ccccc1C(=O)NCC(=O)OCC(=O)Nc1ccc2[nH]c(=O)[nH]c2c1	3	5	3	15*	5	-5
Cc1nc2ccccc2cc1OCc1ccccc1	10	32	1	-1	.	.
CC1CCC(NC(=O)C2CCC(CNS(=O)(=O)c3ccc4c(c3)C(C)(C)C(=O)N4C)CC2)CC1 (stereo not given)	6	2	7	3	.	.
CCC1=Nc2cc(C(=O)O)ccc2Sc2ccc(Cl)cc21	3	12	-1	15*	-1	0
Cc1ccc(O)c(C(=O)C=Cc2ccccc2)c1	8	-4	9	-2	.	.
O=c1oc2cc(O)ccc2cc1-c1nc2ccccc2o1	-3	10	-73	38*	14*	-5
Cc1cccc(NC(=O)c2cc(Cl)ccc2[N+](=O)[O-])c1	2	11	-14	14*	0	-1
CN1CCC(NC(=O)CCc2ccccc2)CC1	-1	8	-3	14*	5	2
C=CCNC(=O)CN(CCc1ccccc1)S(=O)(=O)c1ccccc1	-1	2	0	16*	3	-4
O=C(OCCN1C(=O)c2cccc3c(N4CCOCC4)ccc(c23)C1=O)c1ccccc1Cl	-2	-6	-212	33*	-2	-6
Cc1ccc(CC(=O)Nc2ccc(F)c([N+](=O)[O-])c2)cc1	4	-5	3	15*	1	4
Cn1c(CC(=O)Nc2ccccc2Cl)nnc1SCC(=O)Nc1nncs1	2	10	0	14*	-8	-11
O=C(Nc1ccncc1)C1CCN(S(=O)(=O)c2cccc(C(F)(F)F)c2)CC1	-2	-6	3	8	.	.
Cc1ccc(N/C=C/C(=O)c2ccc(C)cc2)cc1	4	17	0	15*	3	3
CN(C)C(CNC(=O)c1cc(S(=O)(=O)N(C)c2ccc(F)cc2)ccc1Cl)c1cccs1 (stereo not given)	2	-6	3	15*	3	0
O=C(c1cccc(NC2=NC3CS(=O)(=O)CC3S2)c1)N1CCN(c2cccc(Cl)c2)CC1 (stereo not given)	1	2	-4	17*	7	-4
CCOC(=O)C1(Cc2ccccc2)NC(c2ccccc2F)C2C(=O)N(CC)C(=O)C21 (stereo not given)	-6	-21	1	3	.	.
C=CCN1C(=O)[C@@H](CC(=O)NCc2ccc(C)o2)[C@]2(C(=O)OCC)CCCCC/C=C/12	0	.	.	3	.	.
CC1(c2ccccc2)NC(=O)N(CC(=O)Nc2ccc(N3CCOCC3)cc2N2CCOCC2)C1=O (stereo not given)	-2	5	-1	14*	7	5
CCOC(=O)[C@H]1[C@H]2COc3ccccc3[C@@H]2N2C(=O)CN(Cc3ccc(C)cc3)C(=O)[C@@]12C	5	0	-62	20*	-2	-8
COc1ccc(OC)c(C(=O)NC(CC(N)=O)c2ccc(NCCN3CCOCC3)c([N+](=O)[O-])c2)c1 (stereo not given)	8	14	7	3	.	.
CC(C)Cn1c(N)c(C(=O)COC(=O)C2CC(=O)N(Cc3ccccc3Cl)C2)c(=O)n(C)c1=O (stereo not given)	0	-8	-2	-1	.	.
Cn1c(C(=O)NC2CCCCC2)cc2c(=O)n(C)c3ccccc3c21	-3	9	0	-4	.	.
SMILES	Tn6 DDE FP	SKN-1 block	MT1-MMP act inh	Tn7 DDE FP	DDE Tn7 confirm	Tn7 DDE ctr
O=S(=O)(c1ccc(Br)cc1F)N1CCC(O)CC1	-3	23	3	-10	.	.
O=C(C1CCN(S(=O)(=O)c2cccc([N+](=O)[O-])c2)CC1)N1CCOCC1	4	7	-1	14*	1	-3
Cc1cc(NC(=O)COC(=O)c2ccc(C)c(C)c2)no1	2	-3	-3	6	.	.
Cc1ccc(S(=O)(=O)N2[C@@H](c3ccccc3F)C(C(=O)O)=CC[C@H]2c2cccs2)cc1	-2	-3	1	-5	.	.
COc1ccccc1-c1ccc2c(c1)C(C)(Cc1cccc(C#N)c1)C(=O)N2 (stereo not given)	-2	7	-1	16*	4	-1
CC(C)(C)NC(=O)C(c1ccccn1)N(C(=O)c1csnn1)C1CCCCC1 (stereo not given)	-3	2	0	-3	.	.
Cc1nc(-c2cccs2)sc1C(=O)O	-3	0	-4	7	.	.
CC1(c2ccc(Cl)cc2)NC(=O)N(CC(=O)N2CCc3ccccc3C2)C1=O (stereo not given)	3	-4	-1	15*	11	5
CC1=NN(C(=O)COc2ccccc2C)C(O)(c2ccc(Cl)cc2)C1 (stereo not given)	1	2	1	4	.	.
CCOC(=O)C1=Nc2cccc3c(O)ccc1c23	8	.	.	46*	21*	11
Fc1ccc(Cc2nnc(-c3cccs3)o2)cc1	-3	7	1	-5	.	.
Cc1ccccc1-c1cc(=O)c2ccccc2o1	0	4	0	11	.	.
O=C(CSc1nc2c(cnn2-c2ccc(F)cc2)c(=O)[nH]1)N1CCCCC1	3	-8	-4	15*	1	0
Cc1ccc(C2C(C(=O)c3cccs3)=C(O)C(=O)N2c2nnc(C)s2)cc1 (stereo not given)	-4	-25	-196	32*	3	-1
C=CCN1C(=O)C(Cc2ccccc2)S/C1=N/N=C/c1cccs1 (stereo not given)	-1	5	-11	14*	-2	-8
COc1ccc(S(=O)(=O)N2CCOCC2)cc1NC(=O)c1ccc(OC(F)F)cc1	-5	3	6	15*	-7	-12
CC(=O)N1CCN(Cc2cc(=O)oc3cc(C)cc(C)c23)CC1	3	11	0	6	.	.
COc1ccccc1N1CCN(CC(=O)c2c(C)[nH]c3ccccc23)CC1	0	2	-5	16*	-2	-2
Cc1ccc(NC(=O)Cc2nnc(SCC(=O)Nc3nncs3)n2C)c(C)c1	-2	15	3	4	.	.
O=C1C2C3C=CC(C3)C2C(=O)N1CC1CCCO1 (stereo not given)	-4	-11	-3	-6	.	.
CCOC(=O)c1c2c3c(cccc3[nH]c1=O)C(=O)c1ccccc1-2	3	8	-10	2	.	.
CCOc1ccc(NC(=O)CCN2CCCCC2)cc1	-7	-12	-1	16*	4	4
COC(=O)C1CN(Cc2ccc(OC)cc2)CCS(=O)(=O)N1Cc1cn(CCOC(C)=O)nn1 (stereo not given)	-4	.	.	-11	.	.
CSc1ncc(C(=O)Nc2ccccc2)cn1	8	18	1	7	.	.
CC(C)CCOc1ccc(C(=O)NCC(c2cccs2)N2CCOCC2)cc1 (stereo not given)	-4	-1	-1	15*	2	-1
